Among the data in ChEMBL document CHEMBL1155549, “Sialic acid-mimic peptides as hemagglutinin inhibitors for anti-influenza therapy” (J Med Chem, 2010) are Kd, Activity and IC50 values, retold here.

Activity calls are given as the source filed them. The calls are words filed in the database; no cut-off is given here. Where a SMILES comes first, the peptide text is derived from it. The star is where a group is joined. Biotin = O=C1N[C@H]2[C@H](CS[C@H]2CCCCC(=O)*)N1; Stearoyl = CCCCCCCCCCCCCCCCCC(=O)*

Assay [1] can be described thus: Binding affinity to wheat germ agglutinin by phage ELISA. Also on record: species or system Triticum aestivum. Put shortly: (§1)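 Wells coated with target (HA, WGA or anti-GM3 antibody) were blocked with 1% BSA/TBS. Phage in TBS was added for 2 h, washed with TBST and reblocked with 5% BSA/TBS. Detection used anti-fd antibody then peroxidase anti-rabbit IgG, 1 h each, with o-phenylenediamine read as ΔA at 492 nm, in triplicate. Phage concentration came from A260. Kd was from a linear plot of ΔA against phage concentration.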
Background: In an ELISA, binding on a coated surface is turned into a signal by an enzyme label.

Assay [2] in a line: Binding affinity to Influenza A virus (A/Wuhan/359/1995 (H3N2)) hemagglutininin by phage ELISA. Put shortly:
as §1

The target of assay [3] is Hemagglutinin (Influenza A virus (A/Puerto Rico/8/1934(H1N1)), UniProt P03452). Kind of assay: Binding affinity to Influenza A virus (A/Puerto Rico/8/34(H1N1)) hemagglutininin by phage ELISA. The essentials: as §1
In assay [4] the test system is Influenza A virus (A/Wuhan/359/1995(H3N2)). Kind of assay: Binding affinity to Influenza A virus (A/Wuhan/359/1995 (H3N2)) hemagglutininin by scintillation proximity assay. On the technique in general: Scintillation proximity formats need no separation of bound from free tracer.
Assay [5] relates to Influenza A virus (A/Wyoming/03/2003(H3N2)). Kind of assay: (§2) Binding affinity to Influenza A virus (A/Wyoming/03/2003 (H3N2)) hemagglutininin by avidin-biotin peroxidase complex method. Put shortly:
(§3)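 HA was coated at 70 μg/mL overnight at 4 °C and blocked with 1% BSA/PBS. C-terminally biotinylated peptides (5-400 μM) were added for 2 h. After PBS washes, peroxidase-streptavidin was added for 1 h, and o-phenylenediamine colour was read as ΔA at 492 nm, in triplicate. Kd came from a Scatchard plot over 20-200 μM peptide.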

Assay [6] concerns Influenza A virus (A/New Caledonia/20/1999(H1N1)). Kind of assay: (§4) Binding affinity to Influenza A virus (A/New Caledonia/20/1999 (H1N1)) hemagglutininin by avidin-biotin peroxidase complex method. The essentials:
as §3

Assay [7] deals with Influenza A virus. Description: Antiviral activity against Influenza A virus (A/Puerto Rico/8/34(H1N1)) infected in MDCK cells after 48 hrs by plaque assay. The class given is functional, organism-based. The note with it: A/Puerto Rico/8/1934(H1N1). Put shortly: (§5)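 N-stearoyl peptides were serially diluted in PBS from a 2 mM stock and mixed with 50-200 pfu virus for 30 min at room temperature. The mixture was put on MDCK monolayers for 30 min at 37 °C under 5% CO2, then washed off. After 2 days, plaques were stained with crystal violet and counted. Inhibition was 100(1 - N/N0), n = 3, plotted against concentration.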

For assay [8], the system named is H3N2 subtype. Description: Antiviral activity against Influenza A virus (A/Aichi/2/1968(H3N2)) infected in MDCK cells after 48 hrs by plaque assay. Format: functional, organism-based. The essentials:
as §5

Assay [9] is described as follows: as §2. Put shortly:
as §3

The nature of assay [10]: as §4. The essentials: as §3

Chain of Hemagglutinin (Influenza A virus (A/Puerto Rico/8/1934(H1N1)), UniProt P03452) (P03452 18-342 limits assumed): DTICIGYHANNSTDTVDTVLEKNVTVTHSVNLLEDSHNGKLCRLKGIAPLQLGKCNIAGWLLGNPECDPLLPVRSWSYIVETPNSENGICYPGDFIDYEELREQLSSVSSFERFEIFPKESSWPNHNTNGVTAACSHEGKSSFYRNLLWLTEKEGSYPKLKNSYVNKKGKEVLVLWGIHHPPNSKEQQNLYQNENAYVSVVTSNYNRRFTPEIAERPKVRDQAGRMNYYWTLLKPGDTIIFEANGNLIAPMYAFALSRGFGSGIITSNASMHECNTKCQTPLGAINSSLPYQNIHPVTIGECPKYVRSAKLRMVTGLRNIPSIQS
Chain of Hemagglutinin (Influenza A virus (A/Puerto Rico/8/1934(H1N1)), UniProt P03452) (P03452 344-565 limits assumed): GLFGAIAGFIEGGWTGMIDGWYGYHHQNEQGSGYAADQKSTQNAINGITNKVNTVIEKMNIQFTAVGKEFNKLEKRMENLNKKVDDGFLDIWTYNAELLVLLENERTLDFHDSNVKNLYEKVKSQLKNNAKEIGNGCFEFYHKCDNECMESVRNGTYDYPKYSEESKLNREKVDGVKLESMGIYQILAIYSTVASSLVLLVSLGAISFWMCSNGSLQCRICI

The Kd is the free concentration of one partner at which half of the binding sites on the other are occupied at equilibrium, for simple one-to-one binding. High values mean weaker binding, low ones tighter binding. `CSCC[C@H](NC(=O)[C@@H](NC(=O)[C@@H]1CCCN1C(=O)[C@H](CO)NC(=O)[C@H](CC(C)C)NC(=O)[C@H](CCCN=C(N)N)NC(=O)[C@H](C)N)[C@@H](C)O)C(=O)N[C@H](C(=O)N[C@@H](Cc1cnc[nH]1)C(=O)N1CCC[C@H]1C(=O)N[C@@H](CC(N)=O)C(=O)NCC(=O)N[C@@H](C)C(=O)N[C@@H](CCC(N)=O)C(=O)N1CCC[C@H]1C(=O)O)C(C)C`: the figures for the Kd in assay [1], in assay [2] and in assay [3] were 16 nM, 8.6 nM and 7.8 nM, respectively.

In the case of `CSCC[C@H](NC(=O)[C@@H](NC(=O)[C@@H]1CCCN1C(=O)[C@H](CO)NC(=O)[C@H](CC(C)C)NC(=O)[C@H](CCCNC(=N)N)NC(=O)[C@@H](C)N)[C@@H](C)O)C(=O)N[C@H](C(=O)N[C@@H](Cc1cnc[nH]1)C(=O)N1CCC[C@H]1C(=O)N[C@@H](CC(N)=O)C(=O)NCC(=O)N[C@@H](C)C(=O)N[C@@H](CCC(N)=O)C(=O)N1CCC[C@H]1C(=O)O)C(C)C`, the result in assay [4] was Active.

As for `CSCC[C@H](NC(=O)[C@@H](NC(=O)[C@H](CCCNC(=N)N)NC(=O)[C@@H]1CCCN1C(=O)[C@H](CC(C)C)NC(=O)[C@H](C)NC(=O)[C@H](C)N)[C@H](C)O)C(=O)N[C@H](C(=O)N[C@@H](Cc1cnc[nH]1)C(=O)N1CCC[C@H]1C(=O)N[C@@H](CCCCN)C(=O)N1CCC[C@H]1C(=O)N[C@@H](C)C(=O)N[C@@H](CCC(N)=O)C(=O)N1CCC[C@H]1C(=O)N[C@@H](CCCCNC(=O)CCCC[C@@H]1SC[C@@H]2NC(=O)N[C@@H]21)C(N)=O)C(C)C`, the outcome in assay [5] and in [6] was inactive.

Regarding `CSCC[C@H](NC(=O)[C@@H](NC(=O)[C@H](CCCNC(=N)N)NC(=O)[C@@H]1CCCN1C(=O)[C@H](C)NC(=O)[C@H](CCCNC(=N)N)NC(=O)[C@H](C)N)[C@@H](C)O)C(=O)N[C@H](C(=O)N[C@@H](Cc1cnc[nH]1)C(=O)N1CCC[C@H]1C(=O)N[C@@H](CCCCN)C(=O)N1CCC[C@H]1C(=O)N[C@@H](C)C(=O)N[C@@H](CCC(N)=O)C(=O)N1CCC[C@H]1C(=O)N[C@@H](CCCCNC(=O)CCCC[C@@H]1SC[C@@H]2NC(=O)N[C@@H]21)C(N)=O)C(C)C` (H-ARAPRTMVHPKPAQPK(Biotin)-NH2), the result in [5] and in [6] was inactive.

In the case of `CC(C)C[C@H](NC(=O)[C@H](CCCNC(=N)N)NC(=O)[C@H](C)N)C(=O)N1CCC[C@H]1C(=O)N[C@@H](CCCNC(=N)N)C(=O)N[C@H](C(=O)N[C@@H](C)C(=O)N[C@H](C(=O)N[C@@H](Cc1cnc[nH]1)C(=O)N1CCC[C@H]1C(=O)N[C@@H](CCCCN)C(=O)N1CCC[C@H]1C(=O)N[C@@H](C)C(=O)N[C@@H](CCC(N)=O)C(=O)N1CCC[C@H]1C(=O)N[C@@H](CCCCNC(=O)CCCC[C@@H]1SC[C@@H]2NC(=O)N[C@@H]21)C(N)=O)C(C)C)[C@@H](C)O` (H-ARLPRTAVHPKPAQPK(Biotin)-NH2), the result in assay [5] and in assay [6] was inactive.

On to `CSCC[C@H](NC(=O)[C@@H](NC(=O)[C@H](CCCNC(=N)N)NC(=O)[C@@H]1CCCN1C(=O)[C@H](CC(C)C)NC(=O)[C@H](CCCNC(=N)N)NC(=O)[C@H](C)N)[C@@H](C)O)C(=O)N[C@H](C(=O)N[C@@H](Cc1cnc[nH]1)C(=O)N1CCC[C@H]1C(=O)N[C@@H](C)C(=O)N1CCC[C@H]1C(=O)N[C@@H](C)C(=O)N[C@@H](CCC(N)=O)C(=O)N1CCC[C@H]1C(=O)N[C@@H](CCCCNC(=O)CCCC[C@@H]1SC[C@@H]2NC(=O)N[C@@H]21)C(N)=O)C(C)C` (H-ARLPRTMVHPAPAQPK(Biotin)-NH2), for which the outcome in assay [5] and in [6] was inactive.

One may read the IC50 as the concentration that gives 50% inhibition. A high value points to weaker potency in that assay. For the molecule `CCCCCCCCCCCCCCCCCC(=O)N[C@@H](C)C(=O)N[C@@H](CCCNC(=N)N)C(=O)N[C@@H](CC(C)C)C(=O)N1CCC[C@H]1C(=O)N[C@@H](CCCNC(=N)N)C(=O)N[C@H](C(=O)N[C@@H](CCSC)C(=O)N[C@H](C(=O)N[C@@H](Cc1cnc[nH]1)C(=O)N1CCC[C@H]1C(=O)N[C@@H](CCCCN)C(=O)N[C@H](C(=O)N[C@@H](C)C(=O)N[C@@H](Cc1cnc[nH]1)C(=O)N[C@@H](CCC(N)=O)C(N)=O)[C@@H](C)O)C(C)C)[C@@H](C)O` (Stearoyl-ARLPRTMVHPKTAHQ-NH2), the IC50 came to 13000 nM in assay [7] and 8000 nM in [8].

For `CCCCCCCCCCCCCCCCCC(=O)N[C@@H](C)C(=O)N[C@@H](CCCNC(=N)N)C(=O)N[C@@H](CC(C)C)C(=O)N1CCC[C@H]1C(=O)N[C@@H](CCCNC(=N)N)C(=O)N[C@H](C(=O)N[C@@H](CCSC)C(=O)N[C@H](C(=O)N[C@@H](Cc1cnc[nH]1)C(=O)N[C@@H](CO)C(=O)N[C@@H](CCCCN)C(=O)N1CCC[C@H]1C(=O)N[C@@H](C)C(=O)N[C@@H](CCC(N)=O)C(=O)N1CCC[C@H]1C(=O)O)C(C)C)[C@@H](C)O` (Stearoyl-ARLPRTMVHSKPAQP-OH), the figures for the concentration for half-maximal inhibition (IC50) in [7] and in assay [8] were 41000 nM and 6800 nM, respectively.

Turning to `CCCCCCCCCCCCCCCCCC(=O)N[C@@H](CCCNC(=N)N)C(=O)N[C@H](C(=O)N[C@@H](CCSC)C(=O)N[C@H](C(=O)N[C@@H](Cc1cnc[nH]1)C(=O)N1CCC[C@H]1C(=O)N[C@@H](CCCCN)C(N)=O)C(C)C)[C@@H](C)O` (Stearoyl-RTMVHPK-NH2), the IC50 in assay [7] is greater than 100000 nM; in assay [8], 11000 nM.

As to `CCCCCCCCCCCCCCCCCC(=O)N[C@H](C(=O)N[C@@H](CCCNC(=N)N)C(=O)N[C@@H](CC(C)C)C(=O)N1CCC[C@H]1C(=O)N[C@@H](CCCNC(=N)N)C(=O)N[C@H](C(=O)N[C@@H](CCSC)C(=O)N[C@@H](CC(C)C)C(=O)N[C@@H](Cc1cnc[nH]1)C(=O)N[C@@H](Cc1cnc[nH]1)C(=O)N[C@@H](CCCCN)C(=O)N1CCC[C@H]1C(=O)N[C@@H](C)C(=O)N[C@@H](CCC(N)=O)C(=O)N[C@@H](C)C(N)=O)[C@@H](C)O)[C@@H](C)O` (Stearoyl-TRLPRTMLHHKPAQA-NH2), the IC50 in assay [7] worked out at 5100 nM; in assay [8], 10000 nM.

In the case of `CCCCCCCCCCCCCCCCCC(=O)N[C@H](C(=O)N[C@@H](Cc1cnc[nH]1)C(=O)N1CCC[C@H]1C(=O)N[C@@H](CCCCN)C(=O)N1CCC[C@H]1C(=O)N[C@@H](C)C(=O)N[C@@H](CCC(N)=O)C(=O)N1CCC[C@H]1C(N)=O)C(C)C` (Stearoyl-VHPKPAQP-NH2), the IC50 in [7] was 10000 nM; in assay [8], 59000 nM.

On to `CCCCCCCCCCCCCCCCCC(=O)N[C@H](C(=O)N[C@@H](CCSC)C(=O)N[C@H](C(=O)N[C@@H](CCCNC(=N)N)C(=O)N1CCC[C@H]1C(=O)N[C@@H](CC(C)C)C(=O)N[C@@H](CCCNC(=N)N)C(=O)N[C@@H](C)C(N)=O)[C@@H](C)O)C(C)C` (Stearoyl-VMTRPLRA-NH2), for which the concentration for half-maximal inhibition (IC50) in assay [7] and in assay [8] was greater than 100000 nM throughout.

For the molecule H-ARLPRTMVHPKPAQP-NH2, the Kd in assay [9] was determined as 22000 nM; in assay [10] it was 31000 nM. In addition, the Activity result in assay [4] is “Dose-dependent effect”.

On to H-EPYGFIAFSRAAHSP-OH, for which the dissociation constant Kd in assay [1] was 30 nM; in assay [2] it was 20 nM; in [3] it was 30 nM.

H-GRPPDSVFRSRGWLS-OH: the Kd in [1] worked out at 20 nM; in [2], 8.9 nM; in assay [3] it was 11 nM.

H-GRVPVFGLSPLFKVE-OH: the dissociation constant Kd in [1] was found to be 19 nM; in [2], 16 nM; in assay [3] it was 7.8 nM.

Regarding “H-IDIAFSSLALADISR-OH [IDIAFSSLALADISR] [listing 1 of 2 here]”, in assay [3], the affinity, expressed as Kd, was 19 nM.

In the case of “H-IDIAFSSLALADISR-OH [IDIAFSSLALADISR] [listing 2 of 2 here]”, the values for the dissociation constant (Kd) in assay [1] and in assay [2] were 30 nM and 13 nM, respectively.
